Source: ChEMBL document CHEMBL5625186, “Synthesis, cytotoxicity, antioxidant activity and molecular modeling of new NSAIDs-EBS derivatives” (Eur J Med Chem, 2023)
pEC50, pIC50: −log10 of the molar value. Calls of active or inactive are those of the source. No cut-off for these calls is given here.

How the values were obtained:
BGC-823 = experiment: Cytotoxicity against human BGC-823 cells measured after 24 to 72 hrs by MTT assay; format: functional, cell-based
Summary of the method: (§1)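 Cells were grown in RPMI 1640 with 10% FBS and penicillin/streptomycin at 37 °C, 5% CO2. They were seeded at 1×10^4 cells/well and allowed to attach for 24 h. Compounds at various concentrations were then applied for 24, 48 or 72 h (DMSO below 1.25%). MTT (5.0 mg/mL) was added 3 h before the end, formazan was dissolved in DMSO and OD was read at 570 nm. Doxorubicin served as reference. Data are mean ± SD, n=3.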

SW480 = experiment: Cytotoxicity against human SW480 cells measured after 24 to 72 hrs by MTT assay; format: functional, cell-based; summary of the method: as §1
MCF7 = experiment: Cytotoxicity against human MCF7 cells measured after 24 to 72 hrs by MTT assay; format: functional, cell-based; summary of the method: as §1
HeLa = experiment: Cytotoxicity against human HeLa cells measured after 24 to 72 hrs by MTT assay; format: functional, cell-based; summary of the method: as §1
A549 = experiment: Cytotoxicity against human A549 cells measured after 24 to 72 hrs by MTT assay; format: functional, cell-based; summary of the method: as §1
[1] = Antioxidant activity assessed as DPPH radical scavenging activity incubated for 30 mins under dark condition relative to control; format: functional; parameters: concentration or dose not given beside the values
Summary of the method: (§2)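 Compounds at a range of concentrations were mixed with DPPH solution and kept 30 min in the dark. Absorbance was read at 517 nm. % activity = [(control A − sample A)/control A] × 100. Vitamin C and ebselen served as positive controls and DMSO as the negative control. Fold is expressed relative to vitamin C (set as 1). Values are mean ± SD of three independent experiments.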

DNA = experiment: Induction of bleomycin-dependent DNA (unknown origin) damage assessed as absorbance at 0.1 mg/ml measured after 1 hr; format: nucleic-acid assay
Summary of the method: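 The bleomycin-iron/DNA mixture was incubated at 37 °C for 1 h and stopped with 0.1 M EDTA. Colour was developed with 1% TBA plus 25% HCl at 80 °C for 30 min. After ice cooling, DNA damage was read as the increase in absorbance at 532 nm. L-ascorbic acid served as the positive control.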

[2] = Antioxidant activity assessed as glutathione peroxidase-like activity at 41 mM measured over 3 mins; format: functional
Summary of the method: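 GPx-like rate measured from GSH/glutathione reductase/NADPH coupling in 50 mM phosphate buffer with 0.1% Triton X-100. The compound was added from a 41 mM solution, and the reaction was started with H2O2 (0.8 mM). A340 was followed for 3 min and expressed as ΔA/min. Values were corrected for the H2O2 + GSH background, and for the compound's own absorbance if coloured. Ebselen (41 mM) served as reference.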

[3] = biological target: T1, Thioredoxin reductase 1, cytoplasmic (Rattus norvegicus, UniProt O89049); experiment: Inhibition of rat TrxR1 using DTNB as substrate preincubated for 15 mins followed by substrate addition and measured for 20 mins by colorimetric method
T1 sequence (O89049 whole entry): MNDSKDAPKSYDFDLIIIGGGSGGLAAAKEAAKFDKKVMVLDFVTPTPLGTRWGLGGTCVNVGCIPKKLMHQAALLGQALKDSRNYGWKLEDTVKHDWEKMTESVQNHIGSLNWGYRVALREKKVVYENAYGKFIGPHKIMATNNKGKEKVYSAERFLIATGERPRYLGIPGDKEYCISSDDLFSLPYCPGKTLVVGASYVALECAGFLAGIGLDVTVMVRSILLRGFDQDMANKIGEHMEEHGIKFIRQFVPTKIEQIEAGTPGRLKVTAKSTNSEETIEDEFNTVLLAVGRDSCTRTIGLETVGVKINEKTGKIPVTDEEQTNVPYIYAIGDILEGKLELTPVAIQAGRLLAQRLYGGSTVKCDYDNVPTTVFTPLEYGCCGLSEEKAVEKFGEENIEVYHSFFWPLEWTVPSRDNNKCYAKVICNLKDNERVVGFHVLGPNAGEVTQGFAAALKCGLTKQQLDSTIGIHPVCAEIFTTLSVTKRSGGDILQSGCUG
Summary of the method: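 Rat TrxR1 (5 nM) was used in 100 mM potassium phosphate pH 7.0 with 1 mM EDTA, 0.1 mg/ml BSA and 0.2 mM NADPH. […] DTNB was then added and the A412 increase was monitored for 20 min.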

[4] = Potency index, ratio of test compound to vitamin C antioxidant activity assessed as DPPH radical scavenging activity incubated for 30 mins under dark condition; format: functional; summary of the method: as §2

SMILES	pEC50 [3]	pIC50 (BGC-823)	pIC50 (SW480)	pIC50 (MCF7)	pIC50 (HeLa)	pIC50 (A549)	inhibition [1]	Activity (DNA)	Activity [2]	Ratio [4]
COc1ccc2c(c1)c(CC(=O)NCc1ccc(-n3[se]c4ccccc4c3=O)cc1)c(C)n2C(=O)c1ccc(Cl)cc1	4.80	5.04	5.12	4.95	4.84	4.99	78.7%	101	Active	0.8
O=C1O[C@H]([C@@H](O)CO)C(O)=C1O	–	–	–	–	–	–	97.2%	292	–	–
CCC1(CC)OCCc2c1[nH]c1c(CC(=O)NCc3ccc(-n4[se]c5ccccc5c4=O)cc3)cccc21	4.77	5.01	4.91	5.06	4.90	5.01	52.1%	97.4	–	0.5
CC(C)Cc1ccc(C(C)C(=O)O)cc1 (stereo not drawn) [IBUPROFEN]	–	< 4.30	< 4.30	< 4.30	< 4.30	< 4.30	–	–	–	–
O=c1c2ccccc2[se]n1-c1ccccc1 [EBSELEN]	–	< 4.30	< 4.30	< 4.30	< 4.30	< 4.30	–	–	–	–
COc1ccc2cc(C(C)C(=O)NCCn3[se]c4ccccc4c3=O)ccc2c1 (stereo not drawn)	4.55	4.87	4.80	4.78	5.06	4.83	28.6%	123	Active	0.3
CC(=O)Oc1ccccc1C(=O)NCCn1[se]c2ccccc2c1=O	4.67	4.94	4.85	4.84	4.90	4.97	41.4%	91.4	Active	0.4
CC(C(=O)NCCn1[se]c2ccccc2c1=O)c1cccc(C(=O)c2ccccc2)c1 (stereo not drawn)	4.63	4.87	4.84	4.99	4.95	4.81	33.3%	87.6	Active	0.3
COc1ccc2cc([C@H](C)C(=O)O)ccc2c1 [NAPROXEN]	–	< 4.30	< 4.30	< 4.30	< 4.30	< 4.30	–	–	–	–
COc1cccc2c1C(=O)c1c(O)c3c(c(O)c1C2=O)C[C@@](O)(C(=O)CO)C[C@@H]3O[C@H]1C[C@H](N)[C@H](O)[C@H](C)O1 [DOXORUBICIN]	–	5.01	4.91	4.89	4.94	5.03	–	–	–	–
CC(=O)Oc1ccccc1C(=O)O [ASPIRIN]	–	< 4.30	< 4.30	< 4.30	< 4.30	< 4.30	–	–	–	–
CC1=C(CC(=O)NCc2ccc(-n3[se]c4ccccc4c3=O)cc2)c2cc(F)ccc2/C1=C\c1ccc([S+](C)[O-])cc1 (stereo not drawn)	4.98	5.02	5.01	5.13	5.08	5.08	42.9%	72.4	–	0.4

Continued, in another order:

pEC50 [3]	SMILES	pIC50 (BGC-823)	pIC50 (SW480)	pIC50 (MCF7)	pIC50 (HeLa)	pIC50 (A549)	inhibition [1]	Activity (DNA)	Activity [2]	Ratio [4]
4.58	Cc1cccc(Nc2ccccc2C(=O)NCCn2[se]c3ccccc3c2=O)c1C	5.19	5.14	5.28	5.06	5.28	37.4%	72.4	Active	0.4
4.84	Cc1cccc(Nc2ccccc2C(=O)NCc2ccc(-n3[se]c4ccccc4c3=O)cc2)c1C	5.47	5.35	5.38	5.42	5.44	54.3%	72.4	Active	0.5
4.76	CC(C)Cc1ccc(C(C)C(=O)NCc2ccc(-n3[se]c4ccccc4c3=O)cc2)cc1 (stereo not drawn)	5.12	4.98	4.91	5.03	5.09	42.6%	106	Active	0.4
4.95	CC(C(=O)NCc1ccc(-n2[se]c3ccccc3c2=O)cc1)c1ccc(-c2ccccc2)c(F)c1 (stereo not drawn)	5.19	5.08	4.95	5.02	4.91	58.2%	57.3	Active	0.6
4.84	COc1ccc2cc(C(C)C(=O)NCc3ccc(-n4[se]c5ccccc5c4=O)cc3)ccc2c1 (stereo not drawn)	4.87	5.13	4.86	5.01	4.94	68.6%	82.8	Active	0.7
4.94	O=C(NCc1ccc(-n2[se]c3ccccc3c2=O)cc1)c1ccccc1Nc1cccc(C(F)(F)F)c1	5.08	4.86	4.85	5.12	4.90	51.5%	56.1	–	0.5
4.71	CC(C(=O)NCc1ccc(-n2[se]c3ccccc3c2=O)cc1)c1cccc(C(=O)c2ccccc2)c1 (stereo not drawn)	4.95	4.90	5.08	5.04	4.88	31.3%	85.3	–	0.3
